Screens (PubChem)
An excerpt weighted towards active compounds, which were near 9.8% of everything screened.
Lmaj promast: reduces viability of Leishmania major promastigotes; resazurin fluorescence viability; inhibition, % at 10 µM; 200,000 tested, 9% active; AID 1063; in the data active = inhibition above about 50%;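 note: promastigotes grown with compound for 44 hours at 28 °C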
PMI act: increases human mannose-6-phosphate isomerase activity; P34949; purified human PMI, coupled resazurin fluorescence, 20 min; stronger effect = higher value; 1 = vehicle control, 0 substrate-free wells; activation factor at 20 µM; 190,000 tested, 0.005% active;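 active = activation factor of 2 or more at 20 µM, relative to plate controls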
Rad51 HR inh: Rad51 (human) homologous recombination inhibition; hRad51 DNA strand exchange, fluorescence dequenching; 200,000 tested, 0.085% active; Q06609; AID 1385; inhibition, % at 10 µM;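 active = inhibition above 40% at the single screening dose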;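 note: 0% = DMSO control wells and 100% = blanks with heterologous ssDNA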
Target sequence (Q06609 whole entry, looked up): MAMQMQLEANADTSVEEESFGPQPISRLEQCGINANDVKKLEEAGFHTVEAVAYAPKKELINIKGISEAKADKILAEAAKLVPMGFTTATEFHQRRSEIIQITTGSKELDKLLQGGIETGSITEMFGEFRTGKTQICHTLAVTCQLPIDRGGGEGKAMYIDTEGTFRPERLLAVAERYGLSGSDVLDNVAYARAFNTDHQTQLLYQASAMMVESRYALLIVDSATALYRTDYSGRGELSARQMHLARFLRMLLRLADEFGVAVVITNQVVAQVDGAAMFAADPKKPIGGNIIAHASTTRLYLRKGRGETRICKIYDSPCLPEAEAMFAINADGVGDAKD
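Material: human Rad51–ssDNA filaments; Probe or stimulus: labelled 47-mer dsDNA for strand exchange; Doses: single 10 µM dose; Incubation: 37 °C 15-min filament assembly, 30-min compound preincubation, 15-min exchange; Technique: FRET fluorescence dequenching, excitation 485 nm, emission 520 nm; Measure: Fluorescence-based percent inhibition, control- and blank-normalised; Benchmarks: plate control and blank wells.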
Calpain2 inh: calpain II (pig) inhibition; purified calpain II, fluorogenic peptide substrate, 30 min; inhibition, % at 16 µM; 220,000 tested, 0.37% active;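 active = inhibition above about 50%, limit read from the data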
PMI act satM6P: PMI (human) activation, high substrate; activation factor at 20 µM; coupled PMI enzyme assay, resazurin fluorescence, 20 min; stronger effect = higher value; 1 = untreated enzyme, 0 = substrate-free blank; P34949; 190,000 tested, 0.34% active; AID 1216;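 active = activation factor of 2 or more at 20 µM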
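Material: human phosphomannose isomerase with PGI, G6PDH, diaphorase coupling enzymes. Quantity: 15 ng/mL PMI. Medium: HEPES pH 7.4 buffer with MgCl2 and Tween-20. Reagent: Near-saturating mannose-6-phosphate, 1.0 mM. Compound: 20 µM single dose. Times: enzyme reaction with compound 20 min at room temperature. Detection: resorufin fluorescence at Ex 544/Em 590 nm.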
WT yeast gro inh: growth inhibition of WT yeast, mitochondrial fusion screen | AID 1362 | inhibition, % at 10 µM | mitochondrial fusion phenotypic screen, WT strain | 190,000 tested, 2.1% active; in the data active = inhibition above about 58%; tested in S. cerevisiae
An asterisk follows results filed as active; i = inactive; x = no result shown.

SMILES	Lmaj promast	PMI act	Rad51 HR inh	Calpain2 inh	PMI act satM6P	WT yeast gro inh
COc1ccc(NC(=O)/C(C#N)=C/c2ccc3c(c2)n(C)c(=O)n3C)cc1	57*	0.9	10	-29	0.9	-13
O=C(O)CC(NNC(=O)c1ccccc1)C(=O)Nc1ccc([N+](=O)[O-])cc1 (centres undefined)	x	x	21	-17	x	x
O=C(Nc1cccc(Cl)c1)Nc1nnc(CC2=CCCCC2)s1	-6	1.1	-1	1	1	2
Cc1c(CN2CCC(CO)(CCOc3ccccc3)CC2)[nH]c2c(Cl)cccc12	100*	1	2	-17	0.8	93*
CC(C)NC(=O)c1ccccc1NC(=O)C1COc2ccccc2O1 (centres undefined)	55*	0.9	8	12	0.9	2
OC1(c2ccccc2)CCN(Cc2ccccc2)CC1	83*	0.4	9	28	1	15
CCOC(=O)[C@@H]1[C@H]2COc3cc(OC)ccc3[C@@H]2N2C(=O)N(c3ccc(Cl)cc3)C(=O)[C@]12C	x	x	5	x	x	x
CCOc1ncccc1C(=O)OCc1c(F)cccc1Cl	14	1	5	26	1.1	4
COc1ccc(OC)c(C(=O)CSc2nccc(-c3ccc(Br)cc3)n2)c1	-1	0.9	0	-68	0.9	12
O=C(Cc1ccc2c(c1)CCCC2)Nc1ccc2ccccc2c1	-4	0.8	4	-16	0.6	-2
NC(N)=NC1=NC(=O)C(Cc2ccccc2)S1 (centres undefined)	-7	x	-8	7	x	-8
CCN(CC)CCOc1c(C)cccc1Cl	-6	1.1	6	1	1.1	1
CCOc1ccc(-n2c(Cc3cc(=O)[nH]c(=O)[nH]3)nnc2SCC(=O)Nc2nnc(C)s2)cc1	-7	1.2	18	5	1.1	-1
COc1ccc(C(NC(=O)c2ccccc2F)NC(=O)c2ccccc2F)cc1	-4	0.8	-7	-9	0.9	-6
N#Cc1cccc(N=Cc2c(O)ccc3ccccc23)c1	0	0.6	-30	18	0.4	0
CCOC(=O)c1ccc(Oc2c(C)oc3c(CN4CCN(C)CC4)c(O)ccc3c2=O)cc1	100*	0.9	2	i	0.9	29
COc1cc(SC#N)ccc1N=Cc1c(C)[nH]n(-c2ccc(C)cc2C)c1=O	56*	0.9	-18	-44	0.9	24
COc1cccc(OCC(O)CN2CCOCC2)c1 (centres undefined)	1	1	x	-4	1	-3
COCc1c(C#N)c(NCc2cc(OC)c(OC)c(OC)c2)nc(C)c1[N+](=O)[O-]	x	x	-6	-2	x	x
CCN(CC)c1ccc([N+](=O)[O-])cc1C(=O)N1CCOCC1	4	0.9	10	8	0.8	-4
O=C(NCc1cn(-c2ccccc2)nc1-c1ccccc1)c1cc([N+](=O)[O-])cc([N+](=O)[O-])c1	100*	1.1	1	4	1	0
OCCN1CCN(CC(O)COc2ccc(-c3ccccc3)cc2)CC1 (centres undefined)	96*	1	-13	15	1.1	40
COc1ccc(-c2nnc(Sc3nc4ccccc4o3)c3ccccc23)cc1	88*	1	-3	-33	1	0
COC(=O)c1c(NC(=O)CN2CCCc3ccccc32)sc(C)c1C	89*	0.9	2	30	0.9	-13
COc1ccc(NC(=O)C(=S)NC2CCCCC2)cc1	2	0.9	-3	17	0.9	-18
SMILES	Lmaj promast	PMI act	Rad51 HR inh	Calpain2 inh	PMI act satM6P	WT yeast gro inh
COc1ccc2c(C)cc(N3CCN(c4ccc(F)cc4)CC3)nc2c1	87*	0.9	9	-20	0.9	62
N=C(N=C(N)N)N1CCc2ccccc21	-3	1	9	-1	1	-17
COc1cc(/C=C/C(=O)Nc2cc(S(=O)(=O)N3CCOCC3)ccc2N2CCCC2)cc(OC)c1OC	8	0.6	2	-28	0.8	2
CCCCn1c(NS(=O)(=O)c2ccccc2)c(S(=O)(=O)c2ccc(C)cc2)c2nc3ccccc3nc21	51*	0.8	-2	-318	0.4	12
C=CCn1c(O)c(N=NC(=S)Nc2ccccc2F)c2ccccc21	96*	1	-23	5	1.1	23
CSCC(=O)N1CCCC(CO)(Cc2ccccc2C)C1 (centres undefined)	-5	0.9	9	-17	0.9	-1
COc1ccc2c(C)nc(Nc3nc(C)cc(C)n3)nc2c1	22	1	-45	-66	1	18
COc1cc(/C=N/NC(=O)C23CC4CC(CC(C4)C2)C3)cc(Br)c1O	-4	0.9	x	-51	0.9	-2
Cc1ccc(S(=O)(=O)N2CCN(S(=O)(=O)c3ccccc3)C2c2ccc(N(C)C)cc2)cc1 (centres undefined)	89*	0.8	-4	-25	0.9	15
Cc1ccc(NC(=O)c2cc(S(=O)(=O)N3CCC4(CC3)OCCO4)ccc2F)cc1	96*	0.9	-2	15	0.9	32
Cn1cc(CN2CCCC(C(=O)c3ccc(-c4ccccc4)cc3)C2)cn1 (centres undefined)	91*	1	1	-19	1	23
CC(=O)N/C(=C/c1ccc2c(c1)OCO2)C(=O)NCCO	-5	1.1	-15	7	1	-2
O=C(CSc1nnc(-c2ccncc2)o1)NC1C2CC3CC(C2)CC1C3 (centres undefined)	9	0.9	9	0	0.9	-10
CCOc1c(Cl)cc(CNCc2ccncc2)cc1OC	84*	1.2	8	0	1.1	9
O=C(C1=C[C@@H](c2ccc(Br)cc2)C[C@@H](OCc2ccc(CO)cc2)O1)N1CCN(Cc2ccc3c(c2)OCO3)CC1	56*	0.8	1	11	0.9	25
COc1ccc(CN2CCC(N(CCc3ccccc3)Cc3ccccc3)CC2)c(OC)c1	94*	1.1	33	17	1	52
C/C(Cl)=C\Cn1c(O)c(N=NC(N)=S)c2ccccc21	4	0.8	-10	-7	0.9	-31
O=c1oc(Nc2cccc(F)c2)nc2ccccc12	-2	1	1	14	1	78*
CCCCCCOC(=O)/C=C/c1c(C)[nH]c(=O)[nH]c1=O	94*	0.8	0	19	0.8	1
Cc1nn(-c2ccccc2)c(C)c1/C=N/NC(=O)c1ccccc1NS(=O)(=O)c1cccs1	-4	1	3	-48	1.1	-5
Cc1cc(OCC(=O)N2CCCCCC2)ccc1[N+](=O)[O-]	48	1	4	16	1.1	-9
Cn1c(=O)c(C(=O)Nc2ccccc2S(N)(=O)=O)c(O)c2ccccc21	x	x	15	8	x	x
Cc1nc(SCC(=O)N2CCc3ccccc32)n[nH]1	-6	0.9	-5	-34	1	4
CCNC(=O)c1ccc(C23CC4CC(CC(C4)C2)C3)o1	89*	1	1	0	1	5
CC1CCN(CCCOc2ccc(OCc3ccccc3)cc2)CC1	100*	1	9	-21	1.1	63
